The values that follow come from ChEMBL document CHEMBL4513216, “Probing the Open Global Health Chemical Diversity Library for Multistage-Active Starting Points for Next-Generation Antimalarials” (ACS Infect Dis, 2020).

This data set in a line: Toxicity liver stage against HepG2, at 10uM. In kind it is cell-based. Also on record: test concentration 10 uM, cell line HepG2-A16-CD81EGFP. Conditions: human, HepG2-A16-CD81EGFP cells; read-out: INHIBITION
In short, it runs like this: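 Uninfected HepG2-A16-CD81EGFP cells, 3 × 10^3 per well, 1536-well, plated on prespotted compound at 10 μM final, parasite-free screening media added to match infected plates; puromycin 10 μM positive, DMSO 0.5% negative; run in parallel with 48 h PbLuc assay at 37 °C, 5% CO2; viability by CellTiter-Glo luminescence, normalized to controls.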
For the compound `FC(F)(F)c1ccc2nc([C@H]3CCN(C4CCOCC4)C3)[nH]c2c1`, the cytotoxicity at 10 µM was found to be 0.354%.

Turning to `CC(C)(C)CN1Cc2cc3c(cc2NCCC1=O)OCO3`, the cytotoxicity at 10 µM is -84.3%. Under `COC(=O)COn1c(OC)nc2ccccc2c1=O` stands -4.73%; under `COc1ncnc2c1CCN(C(=O)Cc1cccc(F)c1)CC2`, 3.88%. Turning to `COc1ccc(-c2c(C(C)C)nn3c(=N)c(C#N)n[nH]c23)cc1`, the cytotoxicity at 10 µM was -12.2%.

Take `O=S(=O)(Nc1ccc(Oc2ccc3c(c2)OCO3)cc1)N1CCCCC1`: the cytotoxicity at 10 µM was -29.3%. On to `Cc1ccccc1OC1CCN(CC(=O)Nc2c(C)nn(C)c2C)CC1`, for which the cytotoxicity at 10 µM was determined as 0.919%. As for `Cc1cc(C)nc(N2CCCC(C)(c3[nH]ncc3C(=O)N(C)C)C2)n1` (stereo not drawn), the cytotoxicity at 10 µM was determined as 7.42%.

Regarding `Fc1cccc(Oc2nccnc2C2CCN(C3CCOCC3)CC2)c1`, the cytotoxicity at 10 µM was determined as 6.62%.

Regarding `Cc1cc(C(=O)N2Cc3ccccc3OC3(CCOCC3)C2)nc(N)n1`, the cytotoxicity at 10 µM was -0.928%. Next, `COCCNC(=O)N1CCSC2(CCCCC2)C1`: 2.07%; `Cc1nc(C)c(C(=O)N2CCc3cc(F)ccc3C2C)o1` (stereo not drawn): 10.5%; `CN(Cc1ccc(F)cc1F)Cc1cc2c(cc1Br)OCCO2`: -111%. Take `O=C(O)c1ccn(-c2cccc(NC(=O)c3ccccc3Cl)c2)n1`: the cytotoxicity at 10 µM was -139%. Under `Cc1cccc(C)c1NC(=O)c1cc(S(N)(=O)=O)c(C)o1` stands -4.27%; under `CCS(=O)(=O)N1CCc2c(cccc2NCc2nc(C)c(C)o2)C1`, -46.9%; under `COCc1nc(C(=O)NS(=O)(=O)c2ccc(OC)c(C)c2)cs1`, 1.06%.

Turning to `Cc1nn(C)c(Cl)c1C1CCCN1CC(=O)NC1CCCC1` (stereo not drawn), the cytotoxicity at 10 µM was -3.78%. Next, `Cc1ccoc1CNCc1nnc2n1CC(C(F)(F)F)CC2` (stereo not drawn): 14.3%; `Clc1cccc(CNC2CCN(CCc3ccncc3)CC2)c1`: -5.62%. Regarding `COc1cc(CN(C)C(=O)NCCNC(=O)C2CC2)ccc1SC`, the cytotoxicity at 10 µM was -3.73%. Regarding `CC(NCc1ccco1)c1nnc2n1CCCC2` (stereo not drawn), the cytotoxicity at 10 µM is -2.34%. Turning to `CC(Sc1nnnn1C1CCOCC1)C(F)(F)F` (stereo not drawn), the cytotoxicity at 10 µM was 11.5%.

As to `CCc1ncc2c(n1)CN(Cc1nc3c(F)cccc3[nH]1)CC2`, the cytotoxicity at 10 µM turned out to be 19%. Under `OC(COCc1ccccc1)CSc1nnc(C2CC2)n1C1CC1` (stereo not drawn) stands 4.93%; under `Cc1ccccc1-c1noc(CNc2ccc(F)cc2OCCO)n1`, -41.7%; under `O=C(CCCc1nc(C2CC2)no1)N1CCCC(c2ccn[nH]2)C1` (stereo not drawn), 12%. Turning to `COc1cc2c(c(OC)c1OC)CCN(CCn1cncn1)CC2`, the cytotoxicity at 10 µM is 11.5%.

Regarding `CCc1cnc(CCNC(=O)N2CCCC(c3ncc[nH]3)C2)s1` (stereo not drawn), the cytotoxicity at 10 µM was -4.15%. For `CN(CCNC(=O)Nc1ccn(C)n1)Cc1ccc(F)cc1`, the cytotoxicity at 10 µM amounted to 8.16%. Take `Cc1cc(C(=O)NCCN2CCCCC2C)nn1C(C)(C)C` (stereo not drawn): the cytotoxicity at 10 µM was found to be 1.57%. As to `Cc1cc(NC(=O)N(CCC#N)CCCN(C)C)ccc1F`, the cytotoxicity at 10 µM was -57.7%. Under `CO[C@@H]1CO[C@@]2(CCCN(C(=O)C3CC=CC3)C2)C1` stands -105%. For `CCN1CCC2(CC1)CC(CC(=O)N(C)C)c1ccc(F)cc12` (stereo not drawn), the cytotoxicity at 10 µM is -98.6%. Regarding `O=C(C1CCOCC1)N1C[C@H]2CCC[C@@]2(COCc2ccccn2)C1`, the cytotoxicity at 10 µM was -112%. As for `Cn1nnc2c1CCN(S(C)(=O)=O)C2COCc1ccccc1` (stereo not drawn), the cytotoxicity at 10 µM is -100%. As for `COC(=O)[C@@H]1CCCN1C(=O)c1cn(C/C=C/c2ccccc2)nn1`, the cytotoxicity at 10 µM was 3.61%. Consider `O=C1NC2(CCN(CCc3ccccc3)CC2)CC1c1ccccc1` (stereo not drawn), for which the cytotoxicity at 10 µM was -48.6%. Take `CCc1nnc(CN(C)C(=O)C(CC)n2c(CC)nc3ccccc32)o1` (stereo not drawn): the cytotoxicity at 10 µM is -4.27%. As to `CC(C)c1noc(-c2ccc(NCCCN3CCCC(O)C3)nc2)n1` (stereo not drawn), the cytotoxicity at 10 µM was -6.87%. For `c1ccc(CCCN2CCCN(c3ncnc4[nH]ccc34)CC2)cc1`, the cytotoxicity at 10 µM is -5.86%. With `OCC1(O)CCCN(Cc2ccccc2OCCc2ccccc2)CC1` (stereo not drawn), the cytotoxicity at 10 µM was -45.4%.

Turning to `CCC(=O)c1ccc(OCC(=O)NCC2CC(CC)=NO2)cc1` (stereo not drawn), the cytotoxicity at 10 µM is -41.7%. For the compound `COc1cc(-c2cc(C3CCOC3)c(C#N)c(N)n2)ccc1O` (stereo not drawn), the cytotoxicity at 10 µM was -0.412%. As to `CCOc1ccc(-n2nc(C)c(CC(C)=O)c2C)cc1C(N)=O`, the cytotoxicity at 10 µM turned out to be 7.09%. Next, `CCc1ccc(CN(C/C=C/c2ccccc2)CCOC)nc1`: 10.2%; `COc1ccc(C(C(=O)O)N(C)CCN2CCCC2)c(C)c1` (stereo not drawn): 3.41%. Under `COCCCC1CCCCN1C(=O)c1ccc(SCCO)cc1` (stereo not drawn) stands -50%; under `COc1ccc(-n2cccn2)c(CN2CCC3(CCNCC3)C2)c1`, 0.0652%; under `CC(C1CCN(Cc2c(Cl)cncc2Cl)CC1)N1CCOCC1` (stereo not drawn), -8.68%. Next, `CNc1ccnc(NCC(=O)Nc2cc(C)ccc2OC)n1`: -2.9%; `CCc1nc2c(c(NC3CCC3)n1)CCN(C(=O)CO)CC2`: 5.42%. In the case of `COc1ccccc1N1CCN(C(=O)Cn2nc(C)cc2C)CC1(C)C`, the cytotoxicity at 10 µM turned out to be 9.62%.

For the compound `COc1ccc(C(=O)N2CCCCC2c2ccccn2)c(OC)n1` (stereo not drawn), the cytotoxicity at 10 µM was -0.649%. On to `CC(C)c1nccc(CN2CCC(c3nc4ccccc4n3C)CC2)n1`, for which the cytotoxicity at 10 µM came to 7.23%.

For `Fc1ccc(-c2noc3c2CN(CC2CC2)CC3)cc1F`, the cytotoxicity at 10 µM was -6.39%. As for `CC(COc1ccccc1)NS(C)(=O)=O` (stereo not drawn), the cytotoxicity at 10 µM is -4.05%. On to `O=C(COCC1CCCO1)N1CCCN(Cc2ccccc2F)CC1` (stereo not drawn), for which the cytotoxicity at 10 µM worked out at 2.86%. Take `Cc1nccn1-c1cccc(C2CCCN2S(=O)(=O)N(C)C)n1` (stereo not drawn): the cytotoxicity at 10 µM was determined as 3.44%. Take `N#CCCNC(=O)CN1CC(n2cccn2)C1`: the cytotoxicity at 10 µM was -7.29%. Under `CC(CNC(=O)c1ccc(=O)[nH]n1)N1CCc2ccccc21` (stereo not drawn) stands -8.93%; under `Cc1ccc(NC2CCN(C(=O)COCC(F)(F)F)CC2)nn1`, 6.38%. Regarding `Cc1ccc(NC(=O)N(C)Cc2cnn(C)c2)cc1OCC(F)F`, the cytotoxicity at 10 µM was -0.243%.

For the compound `Fc1cccc(CN2CCC(c3cc4ncccc4cn3)CC2)c1F`, the cytotoxicity at 10 µM is -7.62%. With `Fc1ccccc1Cn1c(C2CCNCC2)cc2cccnc21`, the cytotoxicity at 10 µM turned out to be 1.25%.

Take `O=C1COC2(CCN(Cc3ccoc3)CC2)CN1c1ccsc1`: the cytotoxicity at 10 µM worked out at 3.09%.

On to `CCn1nnc2c1C(COCCN(C)C)CN(S(=O)(=O)CC)C2` (stereo not drawn), for which the cytotoxicity at 10 µM is -4.38%. Take `CN(C)C(=O)C1CN(Cc2ccsc2)Cc2ccnn2C1` (stereo not drawn): the cytotoxicity at 10 µM is -6.75%. With `CC1c2ncc(CN3CCN(C)CC3)n2CCN1Cc1ccccn1` (stereo not drawn), the cytotoxicity at 10 µM was -0.23%. For the compound `COc1cc(N2C[C@H]3CCN(CCN4CCCC4)C[C@H]3C2)ncn1`, the cytotoxicity at 10 µM came out at 12%.

For `CN(C)C(=O)N1CCC2(CCCN(Cc3cnn(C)c3)C2)C1` (stereo not drawn), the cytotoxicity at 10 µM was 4.91%.

Turning to `Cn1ccc(CN2CCCC23CCN(Cc2ccccc2F)CC3)n1`, the cytotoxicity at 10 µM is -104%. As for `Cc1cccc(CN2CCCC3(CCN(CC4CCCO4)CC3)C2)n1` (stereo not drawn), the cytotoxicity at 10 µM is -121%.
